CHRM1 agonist = activates human CHRM1 receptor; P11229; CHO-K1 hM1, Fluo-8 calcium fluorescence, agonist mode; 0% DMSO, 100% acetylcholine EC100; activation, % at 3 µM; 360,000 tested, 0.33% active; AID 588814;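 active = activation above the run's mean compound activation plus 3 SD, cut at about 16% in these data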;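 also: peak over basal fluorescence ratio within a 140 s kinetic read after compound addition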
CHRM1 antagonist = antagonists of human M1 muscarinic receptor; P11229; 360,000 tested, 1.3% active; CHO-K1 hM1, Fluo-8 calcium fluorescence, ACh EC80 antagonist; inhibition, % at 3 µM;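 active = percent inhibition above its own plate's cutoff, namely the mean of that plate's compound wells plus 3 SD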;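 also: peak over basal fluorescence ratio during 140 s after agonist addition; 0% = ACh EC80 plus DMSO and 100% = DMSO alone without agonist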
CHRM1 PAM = human CHRM1 positive allosteric modulation. activation, % at 3 µM. 360,000 tested, 0.088% active. P11229. CHO-K1 hM1, Fluo-8 calcium fluorescence, ACh EC20; 0% = ACh EC20, 100% = maximal ACh; in the data active = activation above about 19%, passing the limit was not always enough
TAAR1 antagonist = human TAAR1 antagonism | Q96RJ0 | CHO RD-HGA16 TAAR1, Fluo-8 calcium fluorescence, antagonist | inhibition, % at 3 µM | 360,000 tested, 1.5% active | AID 624466;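 active = inhibition above a per-plate cutoff, the mean inhibition of test compounds on that plate plus 3 SD, cut at about 49% in these data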;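 also: 0% = DMSO plus EC80 beta-PEA response and 100% = DMSO alone without agonist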
Target sequence (Q96RJ0 whole entry, looked up): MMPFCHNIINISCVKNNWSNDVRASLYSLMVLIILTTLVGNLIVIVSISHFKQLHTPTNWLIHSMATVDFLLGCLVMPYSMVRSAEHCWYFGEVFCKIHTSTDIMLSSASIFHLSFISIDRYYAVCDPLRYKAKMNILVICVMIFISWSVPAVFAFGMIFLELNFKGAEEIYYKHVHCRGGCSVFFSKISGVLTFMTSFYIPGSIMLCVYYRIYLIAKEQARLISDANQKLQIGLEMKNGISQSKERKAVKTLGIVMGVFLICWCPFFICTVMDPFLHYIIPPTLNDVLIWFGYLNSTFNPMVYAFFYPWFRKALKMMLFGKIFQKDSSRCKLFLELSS
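System: RD-HGA16 CHO cells with stable hTAAR1 and Gα16 | Probe or stimulus: EC80 β-phenethylamine stimulus | Dosing: 3 µM, single point | Times: Dye loading 75 min at 37 °C, then 30 min room temperature | Measured by: Fluo-8 calcium-sensitive fluorescence | Read-out basis: % inhibition of agonist calcium response | Replicates: n of 1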
TAAR1 agonist = human TAAR1 agonism; AID 624467; CHO RD-HGA16 TAAR1, Fluo-8 calcium fluorescence; vehicle wells 0%, saturating PEA agonist 100%; 360,000 tested, 0.99% active; activation, % at 3 µM; Q96RJ0;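 active = activation above the mean activation of all test compounds in the run plus 3 SD, cut at about 38% in these data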
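System: CHO RD-HGA16 cells carrying human TAAR1 plus Gα16; Incubation: 17-24 h seeding, 75 min 37 °C dye, 30 min RT; Measured by: Fluo-8 fluorescence, 5 s baseline then 140 s kinetic read; Control set: DMSO and PEA EC100; Replication: single well for each compound.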
TAAR1 ag conf = human TAAR1 agonism, confirmed; shares compounds with TAAR1 agonist; CHO RD-HGA16 TAAR1, Fluo-8 calcium fluorescence; scaled: DMSO 0%, maximal phenethylamine 100%; activation, % at 3 µM; 2,400 tested, 82% active; AID 651783;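 active = activation above a cutoff set at the run's mean compound activation plus 3 SD, cut at about 39% in these data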
Ga16 nonsel ag = counter-screen for TAAR1 agonists: nonselective agonists in parental cells; CHO-Ga16 parental, Fluo-8 calcium fluorescence; normalized to maximal ATP response, DMSO zero; 2,400 tested, 50% active; shares compounds with TAAR1 agonist; activation, % at 3 µM;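 active = activation above the run cutoff, the mean activation over all tested wells plus 3 SD, cut at about 12% in these data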;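 also: 0% = DMSO wells and 100% = maximal ATP response on the peak over basal ratio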
TAAR1 desens = human TAAR1 agonist that also desensitizes the receptor; shares compounds with TAAR1 agonist; CHO RD-HGA16 hTAAR1, Fluo-8 calcium, beta-PEA response inhibition; inhibition, % at 3 µM; AID 651951; 2,400 tested, 46% active;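 active = inhibition above the run cutoff, the mean inhibition of all test compounds plus 3 SD, cut at about 49% in these data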;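 also: beta-PEA stimulus applied at its EC80; loss of beta-PEA calcium signal after compound pretreatment read as receptor desensitization; 0% = DMSO with beta-PEA at EC80 and 100% = DMSO alone without agonist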
Ga16 antag count = nonselective Ga16 antagonism, counter-screen. shares compounds with TAAR1 agonist. CHO-Ga16 ATP-induced calcium, Fluo-8 fluorescence. inhibition, % at 3 µM. 2,400 tested, 39% active. AID 651952;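 active = inhibition above the plate's mean compound inhibition plus 3 SD, computed per plate, cut at about 22% in these data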;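 also: 0% = EC80 ATP with DMSO and 100% = DMSO wells without ATP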
Numbers without * were called inactive; x = not tested or not shown. Compounds with a hit are over-represented: about 3.4% of the library has one in this group of screens.

SMILES	CHRM1 agonist	CHRM1 antagonist	CHRM1 PAM	TAAR1 antagonist	TAAR1 agonist	TAAR1 ag conf	Ga16 nonsel ag	TAAR1 desens	Ga16 antag count
Cc1ccc(C)c(Nc2c([N+](=O)[O-])ccc3nonc23)c1	9	-1	6	-4	72*	66*	40*	-8	-12
O=C(CCc1ccccc1)N=C1SC2CS(=O)(=O)CC2N1c1cccc(F)c1 (stereo unspecified)	-2	-8	3	-24	3	x	x	x	x
CSCCC(c1nc2ccccc2[nH]1)n1c(=O)c(-c2ccco2)nc2ccccc21 (stereo unspecified)	x	x	x	-28	1	x	x	x	x
O=C(NCCc1ccc(F)cc1)c1coc(=O)c(Br)c1	-2	-2	-1	35	68*	66*	1	16	8
CC(C)(C)c1cc(C(=O)NNC(=O)Nc2ccccc2)n(Cc2ccccc2)n1	-2	-8	4	1	-2	x	x	x	x
CCCn1cc(CCC(=O)Nc2ccc(Oc3cccnc3)cc2)c2ccccc21	x	x	x	29	-2	x	x	x	x
COc1ccc(CCNC(=O)c2cc(-c3ccccc3O)n[nH]2)cc1OC	1	-3	4	21	24	x	x	x	x
COc1cccc(C(=O)NC(c2ccccc2)C2CCCC2)c1 (stereo unspecified)	-11	-2	-4	-1	0	x	x	x	x
Cc1ccc(S(=O)(=O)NCc2ccccc2)cc1C(=O)NCC1CCCO1 (stereo unspecified)	-2	17	-4	4	0	x	x	x	x
O=C(NCc1ccc(Cl)cc1)c1cccnc1	-3	-22	1	-6	14	x	x	x	x
CCNc1ccc2noc3c2c1C(=O)c1ccccc1-3	75*	36*	-20	90*	318*	114*	127*	66*	66*
CN(C)S(=O)(=O)c1ccc(C(=O)NCC(=O)N/N=C/c2ccccc2)cc1	-2	2	5	x	x	x	1	x	5
CCOc1ccc(NS(=O)(=O)c2ccc(NC(=S)NC(C)=O)cc2)cc1	34*	7	1	22	85*	75*	48*	53*	33*
Cc1ccc(CN2C(=O)N/C(=C\c3ccc(N4CCOCC4)cc3)C2=O)cc1	-5	0	9	-19	3	x	x	x	x
Cc1c(C(=O)NCc2ccc([N+](=O)[O-])cc2)sc(=O)n1Cc1ccc2c(c1)OCO2	19*	7	-17	74*	104*	106*	63*	81*	49*
CC1CN(C)C(C)C/C1=N\Oc1ccc([N+](=O)[O-])cc1 (stereo unspecified)	-12	1	1	2	13	x	x	x	x
Cc1cc(C)n(C(CC(=O)N2CCc3ccccc3C2)C(=O)O)n1 (stereo unspecified)	-1	-2	5	90*	102*	107*	4	94*	4
CC1=C(C(=O)N2CCOCC2)CC(CC(=O)NCCCN(C)C)C(=O)N1Cc1ccc(F)cc1 (stereo unspecified)	-3	-36	4	-5	3	x	x	x	x
CC(c1ccccc1C(O)(c1ccccc1)c1ccccc1)N(C)C (stereo unspecified)	16	27	-32	74*	114*	113*	70*	98*	63*
Cn1ccnc1C1CCCCN1C(=O)c1cc(COc2ccc(F)cc2F)on1 (stereo unspecified)	-8	20	-15	-17	56*	8	3	13	8
O=C(N=C1SC2CS(=O)(=O)CC2N1Cc1ccccc1)C1CCCCC1 (stereo unspecified)	-1	-18	11	-38	0	x	x	x	x
O=[N+]([O-])c1ccc(-c2nn(-c3ccccc3)cc2/C=N/n2c(-c3ccncc3)n[nH]c2=S)cc1	-2	-17	11	-24	1	x	x	x	x
Cc1ccc(C(=O)NC(=S)Nc2ccc(CN3CCOCC3)cc2)cc1	-4	2	0	-25	3	x	x	x	x
CCOC(=O)C1=CCC(C(C)(C)C)N(S(=O)(=O)c2ccc(C)cc2)C1 (stereo unspecified)	-8	0	1	-17	1	x	x	x	x
O=C(Nc1ccc(F)cc1)c1ccc(S(=O)(=O)N2CCCC2)cc1	1	-2	8	10	2	x	x	x	x
SMILES	CHRM1 agonist	CHRM1 antagonist	CHRM1 PAM	TAAR1 antagonist	TAAR1 agonist	TAAR1 ag conf	Ga16 nonsel ag	TAAR1 desens	Ga16 antag count
Cc1cccc(/C=N/NC(=O)c2cc(Br)ccc2OCc2ccccc2)n1	-7	4	-4	39	17	x	x	x	x
CN(C)c1ccc(/C=C/C(=O)c2cccc(Br)c2)cc1	164*	81*	-33	109*	328*	126*	125*	85*	83*
COc1ccc(-c2nn(-c3ccccc3)cc2C(=O)NC(=S)NNC(=O)c2ccncc2)cc1	5	16	-5	56*	101*	82*	74*	76*	70*
Cn1c(=O)c(N)c2c3c(c(Br)ccc31)C(=O)c1ccccc1-2	16*	13	-2	36	84*	7	21*	33	35*
S=c1[nH]nc(-c2ccncc2)n1/N=C/c1cn(-c2ccccc2)nc1-c1ccccc1	12	-9	24	12	82*	76*	17*	61*	14
CCOc1ccc(OCC(=O)Nc2ccc(N3CCCCC3)cc2)cc1	-3	-14	5	-15	2	x	x	x	x
O=C(NCC(c1ccco1)N1CCc2ccccc2C1)c1ccc(F)cc1 (stereo unspecified)	-6	2	4	-18	46*	19	1	1	11
NC(Cc1ccc(F)cc1)c1csc(Nc2cc(Oc3ccccc3)ncn2)n1 (stereo unspecified)	4	20	-10	44	71*	85*	36*	61*	43*
Cc1cc(C)c2cc3c(N)c(C(=O)N4CCc5ccccc5C4)sc3nc2c1	-3	4	-3	12	78*	56*	12*	40	39*
CCCCCOc1ccc(Br)cc1/C(C)=N/NC1=NCCN1	-4	6	-16	30	62*	62*	12*	32	16
Cc1cc(C)n2nc(C(=O)NCCc3ccccc3)nc2n1	-3	14	-9	-4	63*	54*	0	9	4
O=C(N[C@@H](Cc1cccnc1)C(=O)N1CCC[C@H]1C(=O)NCc1ccccc1)c1ccc(Cl)cc1Cl	x	x	x	-26	2	x	x	x	x
C/C(=C\C=C(C#N)C#N)c1cc(C#N)c(N)o1	4	8	-9	37	99*	30	33*	27	25*
NC(=O)c1ncn([C@@H]2O[C@H](C(=O)N[C@H](Cc3c[nH]c4ccccc34)C(=O)N3CCN(C(=O)N4CCCCC4)CC3)[C@@H](O)[C@H]2O)n1	x	x	x	-20	4	x	x	x	x

High-throughput results from PubChem BioAssay.
